Assay [1] in a line: S. cerevisiae growth inhibition in permissive medium (OD615), pilot counter-assay for S. cerevisiae lifespan shortening project, permissive growth control (AID 705;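 active means growth inhibition above 25% in both replicates, a cutoff set 3 SD above the mean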). To be noted: OD615, 24 h, at 10 µM, hits give high values. The essentials: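 System: Engineered DeaD yeast | Buffer or medium: SC raffinose/galactose permissive medium | Incubation: Cells pre-grown 4 h, then 24 h compound exposure, 30 °C humidified | Measured by: Absorbance (optical density) at 615 nm | Read-out: Reduction in yeast growth (OD615)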

Assay [2] is described as follows: S. cerevisiae growth inhibition in restrictive medium, OD615, pilot screen, restrictive growth control, yeast lifespan reduction project (AID 706;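 active means growth inhibition above a set limit, 3 SD over mean compound inhibition, in both replicates, cut at about 43% in these data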;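 further: modified DeaD lifespan yeast strain shifted to restrictive glucose medium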). To be noted: OD615, 48 h, at 10 µM, hits give high values. The essentials:
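Material: modified S. cerevisiae; Medium: glucose-based CSMM-D restrictive medium; Compound dosing: one concentration, 10 µM final, 0.25% DMSO; Incubation: 48 h compound exposure at 30 °C; Measured by: OD615.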

The nature of assay [3]: doxorubicin toxicity protection in MRP-1 cells – H69AR cells, CellTiter-Glo, duplicate, MRP-1 activator project, pilot screen (AID 807;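 active means viability increase at or above a cutoff of the median across tested compounds plus 3 SD, cut at about 8.5% in these data, passing the limit was not always enough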;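 further: compound pretreatment 18-22 h then 72 h combined with doxorubicin; 0% = doxorubicin alone and 100% = vehicle without doxorubicin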). Conditions: H69AR viability with doxorubicin, CellTiter-Glo luminescence; at 10 µM; hits give high values. In general terms: In ATP-based viability assays light output follows the ATP content of the culture.
Assay [4] can be described thus: viability of HCT116 without oncogenic beta-catenin – human colon tumor cells, pilot screen (AID 823).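 Further: 0% = wells killed by 20 µM Hyamine and 100% = untreated DMSO cell wells.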 To be noted: HCT116 beta-catenin knockout viability, CellTiter-Glo, 60 h; at 10 µM; hits give low values.
Assay [5] in a line: viability of PTEN-null HCT116 cells – cell-based, HCT116 clonal line, CellTiter-Glo, pilot screen (AID 824;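 active means viability at or below 27.92% in each of two runs, the all-compound median minus 4 SD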;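 further: 0% = 20 µM Hyamine control and 100% = vehicle cell control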). To be noted: HCT116 PTEN-deleted viability, 60 h, at 10 µM, hits give low values.
A short description of assay [6]: RAM pathway blockade in budding yeast – dse1pr::URA3 reporter, 5-FOA selection, pilot screen (AID 869;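 active means inhibition over a set limit, the all-compound mean plus 3 SD, in both replicate runs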;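 further: 0% = DMSO wells with no growth and 100% = 10 µM 1-NA-PP1 with full growth; RAM network block rescues cells from 5-FOA so hits raise OD615 growth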). Conditions: S. cerevisiae dse1pr::URA3 5-FOA growth, OD615, 2 d; at 10 µM; hits give high values; strain carries analog-sensitive mutant Cbk1 kinase.
The nature of assay [7]: RAM signaling pathway blockade in yeast – S. cerevisiae, Pdr1DBD-CYC8 efflux-inhibited sensitized strain, primary screen (AID 1298;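 active means RAM network inhibition above 8.4% in each of two replicates, 3 SD over the compound average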;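 further: 0% = DMSO untreated cells without growth and 100% = 10 µM 1-NA-PP1 full growth; higher means more yeast growth rescued from 5-FOA killing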). To be noted: S. cerevisiae cbk1-as DSE1-URA3 strain, 5-FOA growth OD615, 2 d; at 50 µM; hits give high values.

SMILES strings stand for the structures. A number with no mark means an inactive call. Records with an inconclusive call do not appear. Activity calls are given as the source filed them.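 How the source made its calls, unless noted: active means cell viability at or below a set limit in both duplicate runs, the limit being the all-compound median minus 4 SD (cut at about 23% in these data, passing the limit was not always enough); inconclusive means no clear call, values can overlap the other calls; inactive means the rest.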

`O=C(NCCCN1CCOCC1)c1cc(-c2ccc3c(c2)OCO3)nc2ccccc12`: the growth inhibition is -19.7% in assay [1] and -7.51% in assay [2]. The viability increase in assay [3] was -3.78%. The viability (in general, a read-out of living cells in per cent, often relative to untreated cells) in assay [4] is 92.8%; in assay [5], 89.3%. In addition, in assay [6], the inhibition (commonly how much of the control response was suppressed) is 1.26%. Moreover, the RAM network inhibition in assay [7] was 7.64%.
On to `O=C(Nc1ccccc1Oc1ccccc1)C1CC1`, for which the results for the growth inhibition in assay [1] and in assay [2] were -13.6% and 3.26%, respectively. Besides, in assay [3], the viability increase is -2.26%. Besides, the viability was 89.5% in assay [4] and 93.1% in assay [5]. The inhibition in assay [6] is 0.595%. Moreover, the RAM network inhibition in assay [7] is 3.21%.
In the case of `O=C(NCC1CCCO1)NC1(C(F)(F)F)Oc2ccccc2O1` (stereo unspecified), the growth inhibition in assay [1] was -24.1%; in assay [2] it was -16%. The viability increase in assay [3] was -7.32%. Further, the viability was 60.8% in assay [4] and 67.1% in assay [5]. Further, the inhibition in assay [6] was 1.9%. For the same compound, the RAM network inhibition in assay [7] was 2.09%.
With `O=C(c1ccc(CNc2c(N3CCOCC3)c(=O)c2=O)cc1)N1CC=C(c2ccccc2)CC1`, the growth inhibition in assay [1] is -1.62%; in assay [2], -7.31%. Further, in assay [3], the viability increase is -0.15%. Moreover, the results for the viability in assay [4] and in assay [5] were 95.3% and 94.8%, respectively. Further, in assay [6], the inhibition was 2.02%. In assay [7], the RAM network inhibition is 6.56%.
Regarding `COc1ccc(Cl)cc1NC(=O)c1nc2nc(C)cc(C(F)F)n2n1`, the growth inhibition in assay [1] was -3.76%; in assay [2], -10.8%. In assay [3], the viability increase was -4.12%. Besides, the viability is 94.4% in assay [4] and 88.4% in assay [5]. In addition, the inhibition in assay [6] was 2.35%. For the same compound, in assay [7], the RAM network inhibition was 2.1%.
On to `CC1CCN(CC(C)OC(=O)c2ccc3c(c2)OCCO3)CC1` (stereo unspecified), for which the growth inhibition is -8.49% in assay [1] and 6.58% in assay [2]. Besides, the viability increase in assay [3] is -0.68%. Also, the viability in assay [4] was 112%; in assay [5], 105%. The inhibition in assay [6] is 1.62%. For the same compound, the RAM network inhibition in assay [7] was 3.4%.
As to `Cc1cc(C)c(NC(=O)CN2CCN(C)CC2)c(C)c1`, the growth inhibition in assay [1] was -1.99%; in assay [2], 4.72%. In addition, the viability increase in assay [3] was -1.53%. For the same compound, the viability in assay [4] is 112%; in assay [5] it was 92.3%. Besides, in assay [6], the inhibition was 2.21%. Also, the RAM network inhibition in assay [7] is 1.38%.
As for `COc1cccc(N2CCN(c3ncnc4c3cnn4-c3ccc(C)cc3C)CC2)c1`, the growth inhibition in assay [1] is 4.2%; in assay [2], 3.35%. In addition, the viability increase in assay [3] was -8.59%. In addition, the viability was 7.71% (active) in assay [4] and 10.3% (active) in assay [5]. In addition, the inhibition in assay [6] was 1.66%. The RAM network inhibition in assay [7] is 8.39%.
For `CCOc1ccc(C2CC(c3ccc(F)cc3)n3ncnc3N2)cc1` (stereo unspecified), the growth inhibition is 4.61% in assay [1] and -1.42% in assay [2]. Also, the viability increase in assay [3] is -0.13%. In addition, the viability in assay [4] was 100%; in assay [5], 91.1%. Further, in assay [6], the inhibition was 2.65%. For the same compound, in assay [7], the RAM network inhibition is -0.36%.
As to `S=c1sc2c(N3CCOCC3)ncnc2n1-c1ccccc1`, the growth inhibition in assay [1] was -11.6%; in assay [2] it was 8.65%. Also, the viability increase in assay [3] is -3.12%. Moreover, the viability in assay [4] was 102%; in assay [5] it was 94.9%. For the same compound, the inhibition in assay [6] is 1.64%. Besides, in assay [7], the RAM network inhibition is 4.8%.
Consider `CC1CCCCN1CCCNC(=O)C1CCN(c2nc3ccccc3o2)CC1` (stereo unspecified), for which the growth inhibition was -2.48% in assay [1] and -4.11% in assay [2]. Moreover, the viability increase in assay [3] was -0.83%. Moreover, the viability in assay [4] is 99.9%; in assay [5] it was 97.8%. For the same compound, the inhibition in assay [6] is 0.5%. The RAM network inhibition in assay [7] was 3.1%.
For the compound `CC(C)(C)c1ccc(S(=O)(=O)N2CCCCC2C(=O)NCc2ccccn2)cc1` (stereo unspecified), the growth inhibition in assay [1] is -24.9%; in assay [2], -29%. For the same compound, the viability increase in assay [3] was -2.34%. Besides, the viability in assay [4] is 93%; in assay [5] it was 84.6%. Further, the inhibition in assay [6] is 0.13%. Besides, the RAM network inhibition in assay [7] was 5.71%.
Consider `CCC/C(O)=C1\C(=O)CC(C)(C)CC1=Nc1ccccc1OC`, for which the growth inhibition is -18.3% in assay [1] and -21.1% in assay [2]. The viability increase in assay [3] is -2.83%. Besides, the viability in assay [4] is 87.6%; in assay [5] it was 87%. In addition, in assay [6], the inhibition was 3.95%. In assay [7], the RAM network inhibition is 9.85%.
As to `O=C1c2ccccc2C(O)N1Cc1ccco1` (stereo unspecified), the values for the growth inhibition in assay [1] and in assay [2] were 5.97% and -0.555%, respectively. Besides, the viability increase in assay [3] is -2.36%. For the same compound, the viability in assay [4] was 93.6%; in assay [5], 94.6%. Further, the inhibition in assay [6] was 0.695%. The RAM network inhibition in assay [7] was 0.68%.
As to `Cc1cc(OCCN2CCCC2)ccc1C(C)C`, the growth inhibition in assay [1] was -4.67%; in assay [2], -1.01%. The viability increase in assay [3] was -1.29%. For the same compound, the viability in assay [4] is 89.1%; in assay [5], 91.3%. For the same compound, the inhibition in assay [6] is 2.1%. For the same compound, the RAM network inhibition in assay [7] was 8.59%.
On to `COC(=O)C(C)Sc1nnc(Cc2cc(=O)[nH]c(=O)[nH]2)n1-c1ccc(OC)cc1` (stereo unspecified), for which the growth inhibition in assay [1] is 8.07%; in assay [2], 4.31%. Also, the viability increase in assay [3] was 0.81%. Besides, the viability was 106% in assay [4] and 101% in assay [5]. Also, the inhibition in assay [6] is 1.41%. The RAM network inhibition in assay [7] was 2.47%.
On to `CN(Cc1ccccc1)C(=O)CCC(=O)N(C)Cc1ccccc1`, for which the growth inhibition was -1.99% in assay [1] and 4.61% in assay [2]. Further, the viability increase in assay [3] was -0.27%. Besides, the viability in assay [4] was 103%; in assay [5], 90.2%. Moreover, the inhibition in assay [6] is 0.97%. The RAM network inhibition in assay [7] is -0.11%.
As to `CC(=O)c1cccc(NC(=O)C2CCCN(S(=O)(=O)c3cccc4cccnc34)C2)c1` (stereo unspecified), the growth inhibition in assay [1] is -10.5%; in assay [2], -5.17%. In addition, the viability increase in assay [3] was -2.34%. Besides, the viability in assay [4] is 83.5%; in assay [5] it was 73.7%. In addition, in assay [6], the inhibition is 2.18%. Moreover, the RAM network inhibition in assay [7] is 4.5%.

(Values after PubChem BioAssay.)
